Screening results deposited in PubChem BioAssay by several laboratories.
SUMO1 PPI mod: modulators of SUMO1 protein-protein interactions, primary screen, biochemical, uHTS; Small ubiquitin-related modifier 1 (Homo sapiens), P63165; SUMO1 binding to a labelled peptide, TR-FRET, 1 h; inhibition, % at 20 µM; 0.33% of 360,000 active; AID 602429, 2012; in the data active = inhibition above about 37%
Target sequence (P63165 whole entry, looked up): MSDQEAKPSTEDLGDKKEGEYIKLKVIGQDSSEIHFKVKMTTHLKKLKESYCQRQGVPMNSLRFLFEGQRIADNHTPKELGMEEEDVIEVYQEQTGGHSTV
Scp1 inh: Scp-1 phosphatase inhibitors, primary screen, biochemical, colorimetric, uHTS; Carboxy-terminal domain RNA polymerase II polypeptide A small phosphatase 1 (Homo …; Recombinant Scp1, phosphopeptide, malachite green phosphate absorbance; inhibition, % at 20 µM; 0.88% of 340,000 active; AID 493091, 2011;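 active = inhibition above about 50% at 20 µM, limit read from the data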;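 note: plate controls were DMSO wells with enzyme for no effect and wells lacking enzyme for full effect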
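Test system: SCP-1 phosphatase catalytic domain, residues 76-261 | Compound dosing: One concentration, 20 µM, with 1.0% DMSO | Schedule: 45 min room-temperature reaction, 5 min colour, 30 min stabiliser | Detection: Absorbance at 630 nm | Read-out basis: % inhibition of SCP-1 phosphate liberation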
LMPTP inh: LMPTP phosphatase inhibitors, primary screen, biochemical, fluorescence intensity, uHTS; Low molecular weight phosphotyrosine protein phosphatase (Homo sapiens), P24666; recombinant LMPTP-A, OMFP fluorogenic substrate; inhibition, % at 20 µM; 0.22% of 360,000 active;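 active = compounds that cut the enzyme signal by at least half of the control window in the single-dose screen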;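 note: plate controls were DMSO wells with enzyme plus substrate for no effect and substrate without enzyme for full effect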
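Assay system: LMPTP-A phosphatase enzyme | Input: 0.625 nM enzyme | Also added: Fluorogenic phosphatase substrate OMFP at 400 µM final | Compound dosing: One test concentration per compound, 20 µM, with 3% DMSO overall | Schedule: 50 min enzyme reaction at room temperature, protected from light | Signal: Fluorescence intensity | Benchmarks: no-enzyme and uninhibited controls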
STEP inh: STEP phosphatase inhibitors, primary screen, biochemical, fluorescence intensity, uHTS; recombinant STEP, OMFP fluorogenic substrate; inhibition, % at 20 µM; AID 588621, 2011; Tyrosine-protein phosphatase non-receptor type 5 (Homo sapiens), P54829; 0.25% of 360,000 active;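 active = inhibition at 20 µM, scaled per plate between control wells, above about 37%, limit read from the data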;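 note: 0% = DMSO with enzyme and substrate and 100% = substrate only without enzyme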
Target sequence (P54829 whole entry, looked up): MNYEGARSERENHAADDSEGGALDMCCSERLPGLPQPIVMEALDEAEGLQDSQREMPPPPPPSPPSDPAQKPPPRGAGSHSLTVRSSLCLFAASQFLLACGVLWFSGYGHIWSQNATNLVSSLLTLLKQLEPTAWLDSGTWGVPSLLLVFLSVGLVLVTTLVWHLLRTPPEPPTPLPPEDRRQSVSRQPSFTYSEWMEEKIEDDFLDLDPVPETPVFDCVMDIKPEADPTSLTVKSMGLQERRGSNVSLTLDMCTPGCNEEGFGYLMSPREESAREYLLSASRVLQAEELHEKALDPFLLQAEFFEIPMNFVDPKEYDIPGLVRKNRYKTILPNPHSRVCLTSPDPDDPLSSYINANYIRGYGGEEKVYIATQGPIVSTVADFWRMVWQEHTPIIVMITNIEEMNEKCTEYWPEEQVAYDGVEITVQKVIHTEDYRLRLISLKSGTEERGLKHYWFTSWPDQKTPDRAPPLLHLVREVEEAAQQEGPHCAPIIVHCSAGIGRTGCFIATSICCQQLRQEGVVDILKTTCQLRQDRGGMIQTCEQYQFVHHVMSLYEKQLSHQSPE
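System: isolated STEP enzyme; schedule: 20 min enzyme reaction at room temperature, protected from light; medium: Bis-Tris buffer pH 6.0, 2.5 mM DTT, 0.005% Tween 20; signal: fluorescence, 480/540 nm; dosing: single compound dose of 20 µM, 1% DMSO final; also added: OMFP substrate, 25 µM final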
DNMT1 block: human DNMT1 methyltransferase inhibitors, primary screen, biochemical, molecular beacon, fluorescence, HinP1I cleavage, uHTS; 0.83% of 360,000 active; AID 588458, 2011; inhibition (reported as % activation of signal), % at 10 µM; in the data active = inhibition above about 50%
CFTR F508del cor: F508del CFTR correction, initial screen, CFBE line, single point | CFBE cells, YFP halide quenching; stimulated with forskolin plus potentiator P3; % fluorescence drop versus neutral controls | activity (quench increase), % at 7.58 µM | 0.36% of 350,000 active;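 active = mean added fluorescence quench of at least 8% versus neutral control, with both replicates also reaching 8%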;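 note: cells transiently co-express mutant CFTR-F508del with the halide-sensitive YFP; corrector assay measuring rescue of mutant channel to the surface after 24 h compound exposure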
* = called active by the depositor; . = not tested or not shown; ! = not active in a repeat. Most compounds without a hit are left out; they make up all but 1.6% or so of the library.

SMILES | SUMO1 PPI mod | Scp1 inh | LMPTP inh | STEP inh | DNMT1 block | CFTR F508del cor
O=C(O)CN1C(=O)/C(=C\c2ccccc2OCc2ccc(Cl)cc2)SC1=S | -5 | 9 | 2 | 10 | 3 | -3
CCOc1ccc(NC(=O)c2ccccc2NC(=O)CNC2CCCC(C)C2C)cc1 (stereo unspecified) | 4 | -2 | 0 | 0 | 10 | 11*
CCN1C(=O)/C(=C\c2ccc(-c3ccc([N+](=O)[O-])cc3OC)o2)SC1=Nc1cccc(C(=O)O)c1 | 54* | -9 | 8 | 4 | -19 | 5
O=C(c1ccccc1F)N1CC[C@@H]2[C@H](CO)Nc3ccc(Br)cc3[C@@H]21 | . | . | . | . | . | 12*
Cc1ccc(N(C)c2nc(N)nc(N)c2N=O)cc1 | . | . | . | . | . | 9.9*
C[C@@H]1CN([C@@H](C)CO)S(=O)(=O)c2ccc(-c3ccccc3)cc2O[C@@H]1CN(C)Cc1ccccn1 | . | . | . | . | . | 2
CCCCOc1ccc(C(=O)NCC(=O)N(C)Cc2nc3ccccc3c(=O)[nH]2)cc1 | -3 | -6 | -2 | 0 | 19 | 3
O=C(/C=C/c1ccc(Cl)cc1Cl)N1CCN(c2ccc([N+](=O)[O-])c(N3CCOCC3)c2)CC1 | -4 | -1 | 9 | -5 | -6 | .
COc1cc(OC)cc(C(=O)c2c(C)c(C#N)c3ccccn23)c1 | -16 | -16 | 2 | 2 | -1 | 17*
O=C(Nc1ccn(CCCNC2CCN(Cc3ccccc3)CC2)c(=O)n1)OCc1ccccc1 | -4 | . | 3 | -2 | 1 | 9.0*
O=C(Nc1ccc2nc(-c3ccco3)c(-c3ccco3)nc2c1)N1CCCCCC1 | . | 88* | . | . | . | .
COC(=O)c1cc2c(=O)c3ccccc3oc2nc1/C=C/N(C)C | -40 | -15 | 5 | 0 | 1 | 28*
CCNC(=O)Nc1ccc2c(c1)C(=O)N(C)[C@H]1CC[C@@H](CC(=O)NCc3cccc(F)c3)O[C@@H]1CO2 | . | . | . | . | . | 2
CCCc1c(C(=O)N/N=C/c2cccs2)nnn1-c1nonc1N | 9 | 30 | 7 | 1 | 20 | 2
CCOc1cc(C(=O)OCC(=O)c2c(C)[nH]c3ccccc23)ccc1OCC(=O)N1CCOCC1 | 39* | -9 | -1 | 2 | -1 | .
CCOC(=O)c1sc2nc(N3CCOCC3)c3c(c2c1N)CCC3 | -17 | -17 | 3 | 2 | -12 | .
C=CCN=c1scc(C)n1/N=C/c1ccc(O)c(O)c1 | -7 | 7 | 2 | 2 | 0 | 11*
O=C(O)c1cccc(CN2C(=O)c3ccccc3C2=O)c1 | -3 | 3 | 0 | -3 | 4 | 0
Clc1nssc1=Nc1ccc(Br)cc1 | -12 | -1 | 50* | 7 | -3 | 0
CN(C)CCCNC(=O)C[C@@H]1CC[C@@H]2[C@@H](COc3ccc(NC(=O)c4ccccc4F)cc3C(=O)N2C)O1 | . | . | . | . | . | 0
COc1ccc(-c2csc3nc(C(C)(C)C)oc(=O)c23)cc1OC | 4 | -12 | -2 | -4 | 0 | -5
C[C@@H]1CN([C@@H](C)CO)C(=O)c2cccc(NC(=O)Nc3ccc4c(c3)OCO4)c2O[C@H]1CN(C)CC1CC1 | . | . | . | . | . | 2
CC(=O)N1[C@H](CO)[C@@H]2c3ccccc3N(S(=O)(=O)c3ccccc3C)C[C@@H]21 | . | . | . | . | . | 2
Cc1ccc(NC(=O)CSc2nc(N)cc(=O)[nH]2)cc1S(=O)(=O)N1CCCCC1 | 39* | -4 | -1 | -2 | -6 | 3
CCOC(=O)N1CCC(NC(=O)c2cc3c(-c4ccc(Cl)cc4)nn(C)c3s2)CC1 | 73* | -15 | 1 | 3 | -14 | 0
SMILES | SUMO1 PPI mod | Scp1 inh | LMPTP inh | STEP inh | DNMT1 block | CFTR F508del cor
COc1ccc(NC(=O)c2nc(C)c(C3(C)CC(c4cccnc4)=NO3)s2)cc1 (stereo unspecified) | 0 | 0 | 4 | -1 | -7 | 17*
Nc1cccc2cc(S(=O)(=O)O)ccc12 | 25 | 62* | 4 | 22 | 62* | -3
Cc1nn(Cc2ccc(Cl)cc2)c(C)c1NC(=O)c1cc(-c2ccc3c(c2)OCO3)on1 | 1 | -1 | 3 | 0 | 39 | .
CC(C)n1nnc(-c2ccc(OCc3ccccc3F)cc2)n1 | 2 | 58* | 2 | 1 | -3 | 0
O=C(C[C@@H]1CC[C@@H](NC(=O)C2CCC2)[C@@H](CO)O1)NC1CCCCC1 | . | . | . | . | . | 1
C[C@@H]1CN([C@@H](C)CO)C(=O)c2cc(C#C[C@@H](C)O)cnc2O[C@H]1CN(C)CC1CCCCC1 | . | . | . | . | . | -2
CN(C)c1ccc(/C=N/NC(=O)c2cc(-c3ccc4c(c3)OCO4)n[nH]2)cc1 | 7 | -14 | 21 | 13 | 0 | -1
C[C@H](NC(=O)C[C@H]1CC[C@H](NC(=O)C2CC2)[C@H](CO)O1)c1ccccc1 | . | . | . | . | . | 2
CCSc1cc(N2CCCC2)nc(-c2ccc(C)cc2)n1 | -2 | -6 | 1 | 3 | -4 | .
O=C(CSc1nc2cccnc2n1Cc1ccccc1)N1CCCC1 | -3 | 2 | 0 | 0 | 1 | .
COc1ccc(NC(=O)Nc2ccc3c(c2)CC(=O)N([C@H](C)CO)C[C@H](C)[C@@H](CN(C)Cc2ccc4c(c2)OCO4)O3)cc1 | . | . | . | . | . | 3
C[C@@H]1CN([C@@H](C)CO)C(=O)c2cccc(NC(=O)C3CCCCC3)c2O[C@H]1CN(C)S(=O)(=O)c1cn(C)cn1 | . | . | . | . | . | 1
NS(=O)(=O)c1ccc(Cl)c(S(N)(=O)=O)c1 | -2 | 0 | -2 | -2 | 5 | 10*
CN(Cc1c(C(=O)N/N=C/c2cccc(O)c2)nnn1-c1nonc1N)C1CCCCC1 | -3 | 3 | 0 | 0 | 5 | 0
O=c1c2ccccc2sn1-c1cccc(Cl)c1 | 17 | . | -1 | -2 | 1 | -3
COc1ccc(N=C2S/C(=C\c3ccc(OCC(=O)O)cc3)C(=O)N2CCc2c[nH]c3ccccc23)cc1 | 98* | 21 | 40 | 96* | -21 | 2
CCN1/C(=C/C(C)=C/c2sc3ccccc3[n+]2CC)Sc2ccccc21 | 21 | -1 | 74* | 37 | 13 | -13
